Assay [1] is described as follows: DPPH free radical scavenging assay. The conditions noted are these: methanolic solutions, 30 min, 517 nm, mean ± SD (n = 3). The method in brief: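 DPPH stock (60 μM in methanol), 1 ml, mixed with 1 ml of test compound or standard at 0.0125, 0.025, 0.05, 0.1 and 0.2 mg/ml. Shaken, left 30 min, then read at 517 nm. Scavenging % = (Ac−At)/Ac×100, where the control holds all reagents except the compound. BHT was the standard. IC50 came from logarithmic non-linear regression; three replicates.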

Assay [2] can be described thus: Hydrogen peroxide scavenging assay. The settings on record: at 0.312 mg/ml, 20 min, 230 nm, mean ± SD (n = 3). The method in brief:
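H2O2 was made at 40 mM in saline phosphate buffer, pH 7.4, and its level checked at 230 nm. 100 μl of methanolic test compound or standard solution (0.312 mg/ml) went into 2 ml of H2O2 solution. A230 was read after 20 min against a blank of compound in buffer without H2O2. Scavenging % = (Ac−At)/Ac×100. BHT and gallic acid were standards; three replicates.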

The target of assay [3] is mushroom tyrosinase (EC 1.14.18.1) (Agaricus bisporus, UniProt C7FF04). In words: biochemical.
Sequence of mushroom tyrosinase (EC 1.14.18.1) (C7FF04 1-392): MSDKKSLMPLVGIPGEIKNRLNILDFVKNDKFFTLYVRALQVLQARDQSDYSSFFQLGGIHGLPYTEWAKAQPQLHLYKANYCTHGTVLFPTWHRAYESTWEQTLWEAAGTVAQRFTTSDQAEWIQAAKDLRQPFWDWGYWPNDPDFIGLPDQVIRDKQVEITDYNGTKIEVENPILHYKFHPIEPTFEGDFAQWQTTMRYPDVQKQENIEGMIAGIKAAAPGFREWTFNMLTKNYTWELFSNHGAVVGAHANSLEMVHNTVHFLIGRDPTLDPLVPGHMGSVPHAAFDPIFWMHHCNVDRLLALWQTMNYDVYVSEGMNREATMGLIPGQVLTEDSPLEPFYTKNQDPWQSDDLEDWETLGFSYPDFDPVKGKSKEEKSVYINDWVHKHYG

Take `Cc1cc(C(C)(C)C)c(O)c(C(C)(C)C)c1` [BHT, Butylated hydroxyl toluene, reference compound]: the “IC50 values for DPPH” value in assay [1] amounted to 49.19 ± 1.7 µg/mL. The “H2O2 Scavenging” value in assay [2] is reported as 78.52±1.85%.
`COc1ccc(NCc2cc(=O)c(O)cn2C)cc1` [Compound 2, 5-Hydroxy-2-[(4-methoxyphenylamino)methyl]-1-methylpyridin-4(1H)-one] showed a concentration for half-maximal inhibition (IC50) in assay [3] of 617 ± 19 µM. In addition, the “IC50 values for DPPH” value in assay [1] amounted to 44.62 ± 2.9 µg/mL. For the same molecule, the “H2O2 Scavenging” value in assay [2] amounted to 64.97±0.96%.
In turn, `Cn1cc(O)c(=O)cc1CNc1ccc(O)cc1` [Compound 3, 5-Hydroxy-2-[(4-hydroxyphenylamino)methyl]-1-methylpyridin-4(1H)-one] registered a 50% inhibitory concentration (IC50) in assay [3] of 404 ± 14 µM. The “IC50 values for DPPH” value in assay [1] stood at 34.38 ± 1.9 µg/mL. Also, the “H2O2 Scavenging” value in assay [2] is reported as 63.70±1.49%.
As for `O=c1cc(CNc2cccc([N+](=O)[O-])c2)[nH]cc1O` [Compound 11, 5-Hydroxy-2-[(3-nitrophenylamino)methyl]pyridin-4(1H)-one], the IC50 in assay [3] came out at 217 ± 9 µM. Besides, the “IC50 values for DPPH” value in assay [1] is 25.17 ± 1.8 µg/mL. In addition, the “H2O2 Scavenging” value in assay [2] was 61.77±1.16%.
Regarding `O=C(O)c1cc(O)c(O)c(O)c1` [Galic acid, gallic acid, reference compound], the “H2O2 Scavenging” value in assay [2] is on record as 97.39±0.76%.
